PostGolgi yeast – growth inhibition of a yeast mutant, post-Golgi transport screen | inhibition, % at 10 µM | 98,000 compounds, 0.9% hits | post-Golgi transport phenotypic cell assay;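 note: yeast cells grown in 1536-well plates; yeast grown about 18 h at 30C before absorbance read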
Plk1 PBD FP – inhibitors of human Plk1 polo box domain binding | Plk1 PBD phosphopeptide binding, fluorescence polarization | P53350 | inhibition, %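 (tested at about 20 µM)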 | 97,000 compounds, 0.13% hits | AID 693; in the data active = inhibition above about 34%, passing the limit was not always enough
Target sequence (P53350 whole entry, looked up, the tested form may be a part): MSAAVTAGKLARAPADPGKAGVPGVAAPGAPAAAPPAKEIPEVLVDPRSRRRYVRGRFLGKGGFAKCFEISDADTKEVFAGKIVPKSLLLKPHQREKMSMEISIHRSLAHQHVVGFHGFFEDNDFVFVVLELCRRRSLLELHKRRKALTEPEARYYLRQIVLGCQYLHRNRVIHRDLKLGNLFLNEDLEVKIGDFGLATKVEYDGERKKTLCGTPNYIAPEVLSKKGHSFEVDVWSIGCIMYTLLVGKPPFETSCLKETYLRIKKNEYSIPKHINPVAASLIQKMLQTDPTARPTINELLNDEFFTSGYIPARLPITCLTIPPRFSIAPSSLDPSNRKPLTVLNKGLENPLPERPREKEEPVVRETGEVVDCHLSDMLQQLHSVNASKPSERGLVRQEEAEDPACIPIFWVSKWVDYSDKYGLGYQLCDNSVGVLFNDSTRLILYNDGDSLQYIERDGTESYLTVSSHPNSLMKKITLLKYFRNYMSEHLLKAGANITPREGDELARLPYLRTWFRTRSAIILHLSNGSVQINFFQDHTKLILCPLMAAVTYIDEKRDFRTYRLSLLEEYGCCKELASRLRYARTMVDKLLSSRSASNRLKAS
Rev-RRE block – disrupts HIV-1 Rev binding to RRE RNA; Rev peptide-RRE RNA binding, FRET; inhibition, % at 8 µM; 97,000 compounds, 0.79% hits; P05866;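 active = inhibition above the screen-wide mean plus 3 SD, cut at about 35% in these data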
Target sequence (P05866 whole entry, looked up): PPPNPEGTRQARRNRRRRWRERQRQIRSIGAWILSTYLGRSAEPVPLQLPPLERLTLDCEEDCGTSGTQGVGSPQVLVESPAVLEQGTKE
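System: Cy5-labelled duplex RRE RNA binding fluorescein-labelled HIV Rev peptide; Signal: fluorescein-to-Cy5 FRET, 480 nm excitation; Also added: labelled Rev peptide; Compound: one concentration, 8 µM nominal; Buffer or medium: HEPES pH 7.5 salt buffer with EDTA; Read-out: % inhibition of FRET ratio versus controls; Schedule: 5 min preincubation and 15 min binding, 25 °C.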
PLK1 kinase inh – blocks human PLK1 kinase activity; P53350; recombinant PLK1 kinase, TR-FRET peptide phosphorylation; inhibition, % at 10 µM; 97,000 compounds, 0.53% hits;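 active = inhibition of 50% or more in the single-concentration screen; inactive = inhibition below 50%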
PostGolgi ctrl – growth of the yeast control strain, post-Golgi counter-screen. efflux-deficient yeast background strain, growth absorbance A615, 16 h. 98,000 compounds, 5% hits. inhibition, % at 10 µM
EphB4 antag – antagonists of human EphB4-ephrin-B2 interaction. P54760. EphB4 LBD / TNYL-RAW-Alexa532 peptide, fluorescence polarization. inhibition, % at 7 µM. 97,000 compounds, 0.15% hits;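 active = inhibition above the screen-wide mean inhibition plus 3 SD, cut at about 15% in these data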
Large screens that a line does not name were inactive; [ ] = another dose, or the depositor's remark. Hits are enriched below; roughly 6.4% of the tested compounds scored in any of these assays. Cut-off read from the data, not from the text of the source, unless noted: active = inhibition above about 30%; inactive = the rest.

COc1ccccc1NC(=O)C1CC(=O)N(c2ccc(F)cc2)C1 (centres undefined)	none
COc1ccc(-c2nnc3n2N=C(C)CS3)cc1	none
CCOC(=O)CCC(=O)N1CCOCCOCCN(C(=O)CCC(=O)OCC)CCOCCOCC1	none
CC(=O)Nc1ccc(OCC(O)CN2CCN(c3ccc(C)c(Cl)c3)CC2)cc1 (centres undefined)	none
CCN(C(=O)CSc1nnc(Cn2nnc3ccccc32)o1)c1nc(-c2ccccc2)cs1	PostGolgi ctrl 35
CC(C)N(Cc1nc(-c2ccc(Cl)cc2)no1)C(=O)CCCN1C(=O)c2ccccc2C1=O	PLK1 kinase inh 54, PostGolgi ctrl 40
COc1ccc(OC)c(NC(=O)Nc2ccc(Cl)cc2)c1	PostGolgi ctrl 41.0
O=C(N1CCN(c2ccccc2)CC1)C12CC3CC(CC(C3)C1)C2	PostGolgi ctrl 44.9
Cc1cc(C)c2cc(CN(CC3CCCO3)C(=O)NC3CCCCC3)c(=O)[nH]c2c1 (centres undefined)	none (no result: PostGolgi yeast, PostGolgi ctrl)
COc1ccc(-n2c(-c3ccccc3)nc(=S)c3c2CCCC3)cc1	PostGolgi ctrl 64
CCN(CC)S(=O)(=O)c1cccc(NC(=O)C(=O)c2c(-c3ccccc3)cc3ccccn23)c1	PostGolgi ctrl 71.8
CC1CC(C)CN(C(=O)c2cc3c(s2)CCC3)C1 (centres undefined)	none
O=C(Nc1ccncc1)C1CCCN(S(=O)(=O)c2cccc3cccnc23)C1 (centres undefined)	none
O=S(=O)(Nc1ccc(N2CCCCC2)cc1)c1cccc2cccnc12	PostGolgi ctrl 37.7
O=C(NCCc1ccc(Cl)cc1)Nc1cccc(Cl)c1	PostGolgi ctrl 34.1
O=S1(=O)CC(O)C(N2CCCCC2)C1 (centres undefined)	none (no result: PostGolgi yeast, PostGolgi ctrl)
CCc1ccc(S(=O)(=O)NCc2csc(-c3ccccc3)n2)s1	PostGolgi ctrl 36
CCCCc1nc2sc3c(c2c(=O)[nH]1)CCC3	none
CCOC(=O)N1CCC(Nc2nc3ccccc3nc2NS(=O)(=O)c2ccc(Cl)cc2)CC1	none
CC(=O)[C@H]1[C@@H]2C(=O)N(c3cccc(Cl)c3)C(=O)[C@@H]2[C@H]2c3ccccc3C=CN21	Rev-RRE block 59.7
Cn1c2c(c(=O)n(C)c1=O)C(C(F)(F)F)(C(F)(F)F)N=C(c1ccc(Cl)cc1)N2	PostGolgi yeast 46.9, PostGolgi ctrl 68.5
CCOC(=O)CNC(=O)CSc1nc2cccnc2n1C	none (no result: Plk1 PBD FP, Rev-RRE block, PLK1 kinase inh, EphB4 antag)
CCC(C)c1ccccc1NC(=O)c1cccnc1 (centres undefined)	PostGolgi ctrl 51.6
O=C(NCc1ccccc1)C(c1ccccc1)N(Cc1cccs1)C(=O)c1cnccn1 (centres undefined)	PostGolgi ctrl 40.2
Cn1c(Cc2cccs2)nnc1SC/C=C/c1ccccc1	PostGolgi ctrl 52.2
COc1ccc(-c2onc(C)c2-c2ccc(C(=O)OC(C)C)o2)c(O)c1	PostGolgi ctrl 37.4
O=C(N/N=C\c1ccccc1)c1sccc1-n1cccc1	none
COc1nc(Nc2cccc(C)c2)nc(N2CCCCC2)n1	PostGolgi ctrl 36
C=C(C)C1CC=C(C)/C(=N/NC(=O)COc2cccc3ccccc23)C1 (centres undefined)	none (no result: PostGolgi yeast, PostGolgi ctrl)
Cn1cccc1/C=C1\CCC/C(=C\c2cccn2C)C1=O	Rev-RRE block 136[fluorescence artefact?], PostGolgi ctrl 41
Cn1c(SC/C=C/c2ccccc2)nnc1-c1ccco1	PostGolgi ctrl 30.3
Cc1cccc(N2CCN(CC(=O)Nc3ccccc3[N+](=O)[O-])CC2)c1C	PostGolgi ctrl 31.6
O=C(Nc1nc2c(s1)CCCC2)c1cccnc1	none (no result: Plk1 PBD FP, Rev-RRE block, PLK1 kinase inh, EphB4 antag)
Cn1c(=O)c2cn(Cc3ccc(Cl)cc3)cc2n(C)c1=O	none
COc1ccc(-c2c(C)nn(-c3ccccc3)c2N)cc1OC	none (no result: PostGolgi yeast, PostGolgi ctrl)
O=C1CCC(/C=C/c2ccccc2)=NN1Cc1ccc(Cl)c(Cl)c1	PostGolgi ctrl 60.2
Cc1ccc(CONC(=O)/N=C/N(C)C)cc1	none
COC(=O)c1cc(S(=O)(=O)n2nc(C)c(Br)c2C)c(Cl)cc1Cl	none
COC(=O)c1ccc(S(=O)(=O)c2ccccc2)c(N)c1	none
Cn1c(Cc2cccs2)nnc1SCc1nc2ccccc2[nH]1	none (no result: Plk1 PBD FP, Rev-RRE block, PLK1 kinase inh, EphB4 antag)
CC(=O)c1ccc(N2CCN(C(=O)c3ccc(Br)cc3)CC2)c(F)c1	PostGolgi yeast 86.8, PostGolgi ctrl 53.6, EphB4 antag 20.6
COc1ccc(N2CCN(c3nc(Nc4ccc(F)cc4)nc(OC)n3)CC2)cc1	none
O=C(Cn1nc(Cc2cccnc2)c2ccccc2c1=O)N1CCN(C(=O)c2ccco2)CC1	PLK1 kinase inh 61.5
Cc1ccc(CSc2nnc(-c3ccco3)o2)cc1	none
N#Cc1nc(Cc2ccccc2)oc1NCc1ccccc1Cl	PostGolgi ctrl 46
COC(=O)C(/C=N/OCc1ccc([N+](=O)[O-])cc1)NC(=O)c1cccc(Cl)c1 (centres undefined)	none
Cc1cccc2cc3c(N)c(C(=O)Nc4ccc(N5CCOCC5)cc4)sc3nc12	PostGolgi ctrl 41.0
O=C1N2CCSC2=NC1(Nc1ccccn1)C(F)(F)F (centres undefined)	PostGolgi ctrl 48
COC(=O)C1=C(N)Oc2cc(C)n(C)c(=O)c2C1c1ccc(Cl)c(Cl)c1 (centres undefined)	PostGolgi ctrl 45.5
Cc1cc(-c2cc(-c3ccc(Cl)cc3)nc(N)c2C#N)co1	none
OCCCc1nc2n(n1)C(c1ccccc1)C=C(c1ccc(F)cc1)N2 (centres undefined)	none
COc1ccc2c(c1)c1ncn(CCc3ccccc3)c(=O)c1n2C	PostGolgi ctrl 39.2
COc1cc2c(cc1OC)CN(C(=O)CCCOc1ccc(Cl)cc1Cl)CC2	PostGolgi ctrl 38
Cn1c(=O)c2sccc2n2c(CCCC(=O)NCc3ccc4c(c3)OCO4)nnc12	none
O=C(COc1ccc(Cl)cc1Cl)NC(=S)N1CCCc2ccccc21	none
Cc1cc(C)n2nc(NCc3cccc(Br)c3)nc2n1	none
COc1ccccc1N1CCN(c2ncnc3c2oc2ccccc23)CC1	PostGolgi ctrl 38.2
CC(C)CNc1cc(=O)n(C)c(=O)n1C	PostGolgi ctrl 47.9
COc1ccccc1N1CCN(C(=O)c2ccccc2Oc2ccccc2)CC1	none
COc1ccc2nc(N3CCC(O)CC3)c(C#N)cc2c1	Rev-RRE block 37
Cc1ccccc1-c1cc(-c2ccccc2O)n[nH]1	PostGolgi ctrl 52.1
COc1ccc(C2C=C(c3ccc(C)c(C)c3)Nc3ncnn32)c(OC)c1OC (centres undefined)	PLK1 kinase inh 67.4
CCCN1CCC2(CC1)C(C#N)=C(N)Oc1c2sc2nc(C)cc(C)c12	Rev-RRE block 50.1
NC(=O)C1CCN(C(=O)OCc2ccccc2)CC1	none
CN(CC(=O)O)Cc1nc2ccccc2[nH]1	none

Screens as filed in PubChem BioAssay.
